Legend:
HT-29 = assay: Growth inhibition of human HT-29 cells assessed as cell growth at 10 uM after 48 hrs by sulforhodamine B assay; assay type: functional; details: HT-29, 48 h, read-out: Activity
Procedure, shortened: (§1)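 NCI-60 single-dose screen at 10 µM: cells in RPMI 1640 with 5% FBS, preincubated 24 h, then exposed 48 h at 37 °C. TCA fixation (16% final for suspension cells), SRB staining, absorbance 515 nm. Percent growth relative to time-zero and untreated control plates; negative values indicate cell kill.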

CAKI-1 [1] = assay: Growth inhibition of human CAKI-1 cells assessed as cell growth at 10 uM after 48 hrs by sulforhodamine B assay; assay type: functional; details: CAKI-1, 48 h, read-out: Activity; procedure, shortened: as §1
RXF 393 = assay: Growth inhibition of human RXF393 cells assessed as cell growth at 10 uM after 48 hrs by sulforhodamine B assay; assay type: functional; details: RXF 393, 48 h, read-out: Activity
Procedure, shortened: (§2)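 Single-dose NCI-60 screen: adherent cells in RPMI 1640 with 5% FBS were exposed to 10 µM for 48 h at 37 °C after a 24 h preincubation. They were fixed in situ with cold TCA (10% final), stained with 0.4% SRB in 1% acetic acid, solubilized in 10 mM Tris base, and read at 515 nm. Percent growth was taken relative to time-zero and control plates.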

COLO 205 = assay: Growth inhibition of human COLO205 cells assessed as cell growth at 10 uM after 48 hrs by sulforhodamine B assay; assay type: functional; details: COLO 205, 48 h, read-out: Activity; procedure, shortened: as §1
MDA-MB-231 = assay: Growth inhibition of human MDA-MB-231 cells assessed as cell growth at 10 uM after 48 hrs by sulforhodamine B assay; assay type: functional; details: MDA-MB-231, 48 h, read-out: Activity; procedure, shortened: as §2
MCF7 = assay: Antiproliferative activity against human MCF7 cells by MTT assay; assay type: functional, cell-based
Procedure, shortened: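 Cells plated at 8 × 10^3/well (MDA-MB-231) or 10^4/well (MCF7) in 96-well plates. Compounds fed in media with 5% FBS (MDA-MB-231) or 1% FBS (MCF7). MTT read-out of viable cells.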

HCT-116 = assay: Growth inhibition of human HCT116 cells assessed as cell growth at 10 uM after 48 hrs by sulforhodamine B assay; assay type: functional; details: HCT-116, 48 h, read-out: Activity; procedure, shortened: as §1
[2] = Growth inhibition of human EKVX cells assessed as cell growth at 10 uM after 48 hrs by sulforhodamine B assay; assay type: functional; details: read-out: Activity; procedure, shortened: as §1
MDA-MB-468 = assay: Growth inhibition of human MDA-MB-468 cells assessed as cell growth at 10 uM after 48 hrs by sulforhodamine B assay; assay type: functional; details: MDA-MB-468, 48 h, read-out: Activity; procedure, shortened: as §2
SN12C [3] = assay: Growth inhibition of human SN12C cells assessed as cell growth at 10 uM after 48 hrs by sulforhodamine B assay; assay type: functional; details: read-out: Activity
Procedure, shortened: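 Single-dose NCI-60 test at 10 µM. Cells were grown in RPMI 1640 with 5% FBS and 2 mM L-glutamine, preincubated 24 h, with T0 plates TCA-fixed. Exposure was 48 h at 37 °C, 5% CO2. Cells were fixed with cold TCA (final 10%, 4 °C, 60 min), stained with SRB and read at 515 nm. Percent growth was taken relative to T0 and untreated control; negative values denote cell kill.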

M14 [4] = assay: Growth inhibition of human M14 cells assessed as cell growth at 10 uM after 48 hrs by sulforhodamine B assay; assay type: functional; details: M14, 48 h, read-out: Activity; procedure, shortened: as §1
OVCAR-8 = assay: Growth inhibition of human OVCAR8 cells assessed as cell growth at 10 uM after 48 hrs by sulforhodamine B assay; assay type: functional; details: OVCAR-8, 48 h, read-out: Activity; procedure, shortened: as §2
786-0 = assay: Growth inhibition of human 786-0 cells assessed as cell growth at 10 uM after 48 hrs by sulforhodamine B assay; assay type: functional; details: 786-0, 48 h, read-out: Activity; procedure, shortened: as §1
NCI-H322M [5] = assay: Growth inhibition of human NCI-H322M cells assessed as cell growth at 10 uM after 48 hrs by sulforhodamine B assay; assay type: functional; details: read-out: Activity; procedure, shortened: as §2
NCI-H322M [6] = assay: Growth inhibition of human NCI-H322M cells after 48 hrs by sulforhodamine B assay; assay type: functional
Procedure, shortened: (§3)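 NCI-60 panel cells grown in RPMI 1640 with 5% FBS and 2 mM L-glutamine, seeded at 5000–40,000 cells/well and preincubated 24 h. Five 10-fold dilutions (0.001–100 µM) from DMSO stocks were added for 48 h at 37 °C. Adherent cells were fixed with cold TCA (10% final) for 60 min at 4 °C, stained with 0.4% SRB, and read at 515 nm. GI50 was set where 100×(T−T0)/(C−T0)=50.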

M14 [7] = assay: Growth inhibition of human M14 cells after 48 hrs by sulforhodamine B assay; assay type: functional; details: M14, 48 h
Procedure, shortened: (§4)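 NCI-60 screen: cells in RPMI 1640 with 5% FBS and 2 mM glutamine, 5000–40,000 cells/well, preincubated 24 h. Five concentrations (10-fold dilutions; 100 to 0.001 µM) applied for 48 h at 37 °C. TCA fixation, SRB stain, absorbance at 515 nm. Time-zero plates included; GI50 where 100×(T−T0)/(C−T0)=50.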

SN12C [8] = assay: Growth inhibition of human SN12C cells after 48 hrs by sulforhodamine B assay; assay type: functional
Procedure, shortened: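 NCI-60 five-dose screen. Cells were grown in RPMI 1640 with 5% FBS and 2 mM L-glutamine, plated at 5000–40,000 cells/well and incubated 24 h before dosing, with T0 plates TCA-fixed. DMSO stocks were diluted to doses of […] and exposed 48 h at 37 °C, 5% CO2. Cells were fixed with cold TCA (final 10%, 60 min, 4 °C), stained with 0.4% SRB in 1% acetic acid for 10 min, solubilized in 10 mM trizma base and read at 515 nm. GI50 is where 100×(T−T0)/(C−T0)=50.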

SF-539 = assay: Growth inhibition of human SF539 cells after 48 hrs by sulforhodamine B assay; assay type: functional; details: SF-539, 48 h; procedure, shortened: as §3
[9] = Growth inhibition of human HCC2998 cells after 48 hrs by sulforhodamine B assay; assay type: functional; details: HCC 2998, 48 h; procedure, shortened: as §4
CAKI-1 [10] = assay: Growth inhibition of human CAKI-1 cells after 48 hrs by sulforhodamine B assay; assay type: functional; details: CAKI-1, 48 h; procedure, shortened: as §4
RPMI-8226 = assay: Growth inhibition of human RPMI8226 cells after 48 hrs by sulforhodamine B assay; assay type: functional; details: RPMI-8226, 48 h
Procedure, shortened: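 NCI-60 suspension lines in RPMI 1640 with 5% FBS and 2 mM L-glutamine, preincubated 24 h. A five-concentration 10-fold series (0.001–100 µM) was given for 48 h at 37 °C. Settled cells were fixed with 80% TCA (16% final), stained with SRB, and read at 515 nm. GI50 was taken where 100×(T−T0)/(C−T0)=50, with T0 plates fixed at drug addition.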

A498 = assay: Growth inhibition of human A498 cells after 48 hrs by sulforhodamine B assay; assay type: functional; details: A498, 48 h; procedure, shortened: as §4

| SMILES | growth at 10 µM (HT-29) [%] | growth at 10 µM (CAKI-1 [1]) [%] | growth at 10 µM (RXF 393) [%] | growth at 10 µM (COLO 205) [%] | growth at 10 µM (MDA-MB-231) [%] | IC50 (MCF7) [nM] | growth at 10 µM (HCT-116) [%] | growth at 10 µM [2] [%] | growth at 10 µM (MDA-MB-468) [%] | growth at 10 µM (SN12C [3]) [%] | growth at 10 µM (M14 [4]) [%] | growth at 10 µM (OVCAR-8) [%] | growth at 10 µM (786-0) [%] | growth at 10 µM (NCI-H322M [5]) [%] | further results |
| --- | --- | --- | --- | --- | --- | --- | --- | --- | --- | --- | --- | --- | --- | --- | --- |
| CC(C)=CCC/C(C)=C/CC/C(C)=C/CC[C@]1(C)CCc2c3c(cc(C)c2O1)OCN(CCCCCCCCCCCCO)C3 | 49.5 | 78.3 | 34.4 | 71.2 | 99.8 | > 20000 | 51.6 | 77.6 | 77.4 | 71.8 | 90.9 | 11.7 | 97 | 86 |  |
| COc1ccc(CCN2COc3cc(C)c4c(c3C2)CC[C@@](C)(CC/C=C(\C)CC/C=C(\C)CCC=C(C)C)O4)cc1OC | 0.54 | 79.8 |  | -72.5 | 13.2 |  | -84 | 85.5 | -25.4 | 37 | -19.5 | -70.7 | 49.3 | 4.19 | GI50 (NCI-H322M [6]): 2710 nM; GI50 (M14 [7]): 1790 nM; GI50 (SN12C [8]): 1630 nM; GI50 (SF-539): 1960 nM; GI50 [9]: 1480 nM; GI50 (CAKI-1 [10]): 3950 nM; GI50 (RPMI-8226): 3070 nM; GI50 (A498): 1800 nM |
| CC(C)=CCC/C(C)=C/CC/C(C)=C/CC[C@]1(C)CCc2cc(O)c(C)c(C)c2O1 [GAMMA-TOCOTRIENOL] | 96.1 | 89.5 | 84.1 | 94.4 | 108 | 7100 | 109 | 110 | 108 | 96 | 109 | 112 | 114 | 95.2 |  |
| COc1ccc(CCNCc2c(O)c(C)c(C)c3c2CC[C@@](C)(CC/C=C(\C)CC/C=C(\C)CCC=C(C)C)O3)cc1OC | 45.8 | 86.6 |  | 5.95 | 78.6 |  | 47.1 | 99.3 | 59.1 | 74 | 90.4 | 66.8 | 78.1 | 95.6 |  |
| CC(C)=CCC/C(C)=C/CC/C(C)=C/CC[C@]1(C)CCc2c(CNCCc3ccc(O)cc3)c(O)c(C)c(C)c2O1 | 95.5 | 86.1 |  | 106 | 89.5 |  | 61.4 | 99.8 | 104 | 95.1 | 102 | 84.8 | 78.2 | 100 |  |
| CC(C)=CCC/C(C)=C/CC/C(C)=C/CC[C@]1(C)CCc2c3c(c(C)c(C)c2O1)OCN(CCc1ccc(O)cc1)C3 | 84.5 | 84.2 |  | 52.1 | 68.5 | 10600 | 37.7 | 93.9 | 88.8 | 85.4 | 97.6 | 42.1 | 77.3 | 96 |  |
| CC(C)=CCC/C(C)=C/CC/C(C)=C/CC[C@]1(C)CCc2c3c(cc(C)c2O1)OCN(C1CCN(Cc2ccccc2)CC1)C3 | 22.7 | 75.3 |  | -36.5 | 18.2 |  | -81.9 | 78 | 0.33 | 1.77 | 50.1 | -85.8 | 24.1 | 19 | GI50 (NCI-H322M [6]): 1850 nM; GI50 (M14 [7]): 1890 nM; GI50 (SN12C [8]): 1460 nM; GI50 (SF-539): 1830 nM; GI50 [9]: 626 nM; GI50 (CAKI-1 [10]): 1600 nM; GI50 (RPMI-8226): 324 nM; GI50 (A498): 1310 nM |
| CC(C)=CCC/C(C)=C/CC/C(C)=C/CC[C@]1(C)CCc2c3c(c(C)c(C)c2O1)OCN(CCCCCCCCCCCCO)C3 | 84.4 | 96.2 | 92.5 | 97.5 | 119 | > 20000 | 102 | 105 | 106 | 97.4 | 113 | 100 | 110 | 90.7 |  |
| COc1ccc(CCN2COc3c(C)c(C)c4c(c3C2)CC[C@@](C)(CC/C=C(\C)CC/C=C(\C)CCC=C(C)C)O4)cc1OC | 91.7 | 88.5 |  | 86.7 | 96.1 | > 20000 | 91.9 | 94.1 | 95.1 | 87.3 | 101 | 101 | 94.9 | 101 |  |
| CC(C)=CCC/C(C)=C/CC/C(C)=C/CC[C@]1(C)CCc2c3c(cc(C)c2O1)OCN(CCCCCCCCCCO)C3 | 48.3 | 77.9 | 52.6 | 79.3 | 119 | 4600 | 65.6 | 87.1 | 83.8 | 92.7 | 94.9 | 74.6 | 85.3 | 104 |  |
| CC(C)=CCC/C(C)=C/CC/C(C)=C/CC[C@]1(C)CCc2c3c(c(C)c(C)c2O1)OCN(CCCCCCCCCCO)C3 | 90 | 78.9 | 83.1 | 100 | 112 | 19400 | 78.4 | 102 | 91.9 | 99.4 | 101 | 89.7 | 99.2 | 101 |  |
